ChEMBL document CHEMBL3352013, “The design and synthesis of potent and selective inhibitors of Trypanosoma brucei glycogen synthase kinase 3 for the treatment of human african trypanosomiasis” (J Med Chem, 2014)

What was measured:
[1] = biological target: Glycogen synthase kinase-3 (Homo sapiens, UniProt P49840+P49841); experiment: Inhibition of human GSK3 using biotinylated GSP2 substrate by flashplate assay; assay type: protein assay
CDK2/Cyclin A2 = CDK2/Cyclin A2 (Homo sapiens, UniProt P24941); experiment: Inhibition of human CDK2/cyclin A using Biotin-C6-PKTPKKAKKL substrate; assay type: protein-complex assay
[2] = Selectivity ratio, ratio of IC50 for human CDK2/cyclin A to IC50 for Trypanosoma brucei GSK3
[3] = Selectivity ratio, ratio of IC50 for human GSK3 to IC50 Trypanosoma brucei GSK3
[4] = Inhibition of Trypanosoma brucei GSK3 using biotinylated GSP2 substrate by flashplate assay
Summary of the method: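 Radiometric Flashplate assay: 2.5 nM TbGSK3 short, 1 μM biotinylated GSP2, 1 μM ATP plus [γ-33P]-ATP. 10-point titration 30 μM to 0.3 nM final, 1% DMSO. IC50 averaged over two or more experiments; standard GW8510 used for reproducibility (MSR).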

MRC5 = experiment: Cytotoxicity against human MRC5 cells assessed as growth inhibition after 72 hrs; assay type: cell-based; conditions: MRC5, 72 h
Summary of the method: (§1)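 Resazurin viability assay: 2 × 10³ cells/well (MRC5 in MEM + 10% FBS; bloodstream-form T. b. brucei in appropriate medium), compounds 50 μM to 0.5 nM, 37 °C, 5% CO₂ for 69 h, then resazurin 50 μM final for further 4 h; fluorescence read. Concentration giving 50% growth inhibition over 72 h; average of two or more experiments.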

[5] = test system: Trypanosoma brucei brucei; experiment: Trypanocidal activity against bloodstream stage of Trypanosoma brucei brucei assessed as inhibition of proliferation after 72 hrs; assay type: functional, organism-based; summary of the method: as §1

Row | Compound | IC50 [1] [nM] | IC50 (CDK2/Cyclin A2) [nM] | Ratio IC50 [2] | Ratio IC50 [3] | IC50 [4] [nM] | EC50 (MRC5) [nM] | EC50 [5] [nM]
1 | CO[C@H]1CC[C@H](NC(=O)c2n[nH]cc2NC(=O)c2ccc(N3CCCC3)cc2)CC1 | < 5 | 130 | 6.8 | – | 19 | > 50000 | 2700
2 | CO[C@H]1CC[C@H](NC(=O)c2n[nH]cc2NC(=O)c2cc3ccccc3o2)CC1 | < 5 | – | – | – | 13 | 800 | 1200
3 | COc1cccc(OC)c1C(=O)Nc1c[nH]nc1C(=O)NC1CCC1 | 80 | 2400 | 300 | 10 | 8 | > 50000 | 12000
4 | COc1cccc(OC)c1C(=O)Nc1c[nH]nc1C(=O)NC1CC2CCC1C2 (stereo not given) | – | > 10000 | > 560 | – | 18 | > 50000 | 16000
5 | COc1ccccc1CC(=O)Nc1c[nH]nc1C(=O)N[C@H]1CC[C@H](OC)CC1 | 210 | 850 | 1.7 | 0.42 | 500 | 40000 | 22000
6 | CO[C@H]1CC[C@H](NC(=O)c2n[nH]cc2NC(=O)Cc2ccccc2F)CC1 | 140 | 820 | 2.1 | 0.35 | 390 | > 50000 | 23000
7 | COCCNC(=O)c1n[nH]cc1NC(=O)c1c(OC)cccc1OC | 300 | > 10000 | > 290 | 8.8 | 34 | > 50000 | 43000
8 | CO[C@H]1CC[C@H](NC(=O)c2n[nH]cc2NC(=O)c2cc(Cl)cc(Cl)c2)CC1 | < 5 | 630 | 11 | – | 57 | 13000 | 9600
9 | CO[C@H]1CC[C@H](NC(=O)c2n[nH]cc2NC(=O)c2cnc3ccccn23)CC1 | < 5 | 150 | 1.6 | – | 94 | 5900 | 2600
10 | CO[C@H]1CC[C@H](NC(=O)c2n[nH]cc2NC(=O)c2cc3ccccn3n2)CC1 | < 5 | 42 | 0.67 | – | 63 | 1000 | 1900
11 | CO[C@H]1CC[C@H](NC(=O)c2n[nH]cc2NC(=O)c2cc(F)cc(F)c2)CC1 | < 5 | 83 | 3.5 | – | 24 | 600 | 2600
12 | CCCCCNC(=O)c1n[nH]cc1NC(=O)c1c(OC)cccc1OC | 100 | 4800 | 4800 | – | 1 | > 50000 | 7300
13 | COc1cccc(OC)c1C(=O)Nc1c[nH]nc1C(=O)NCC1CCCCC1 | – | – | – | – | 1 | > 50000 | 7700
14 | CO[C@H]1CC[C@H](NC(=O)c2n[nH]cc2NC(=O)c2ccc(F)cc2F)CC1 | < 5 | 220 | 4.2 | – | 53 | 11000 | 3800
15 | CO[C@H]1CC[C@H](NC(=O)c2n[nH]cc2NC(=O)c2ccc(OC(F)F)cc2)CC1 | < 5 | 270 | 17 | – | 16 | 2500 | 1100
16 | CO[C@H]1CC[C@H](NC(=O)c2n[nH]cc2NC(=O)c2ccc(N3CCN(C)CC3)cc2)CC1 | < 5 | 1000 | 14 | – | 70 | 20000 | 2000
17 | COc1ccccc1C(=O)Nc1c[nH]nc1C(=O)N[C@H]1CC[C@H](OC)CC1 | < 13 | 100 | 25 | – | 4 | 1500 | 900
18 | COc1cccc(OC)c1C(=O)Nc1c[nH]nc1C(=O)NC1CC1 | 220 | > 10000 | – | 18 | 12 | > 50000 | 19000

The next lines start with results.

Row | IC50 [1] [nM] | IC50 (CDK2/Cyclin A2) [nM] | Ratio IC50 [2] | Ratio IC50 [3] | Compound | IC50 [4] [nM] | EC50 (MRC5) [nM] | EC50 [5] [nM]
19 | 70 | 4300 | 720 | 12 | COc1cccc(OC)c1C(=O)Nc1c[nH]nc1C(=O)Nc1ccccc1 | 6 | > 50000 | 11500
20 | 20 | – | – | 1.8 | CO[C@H]1CC[C@H](NC(=O)c2n[nH]cc2NC(=O)c2ccccc2Nc2ccccc2)CC1 | 11 | 35000 | 4400
21 | 470 | > 10000 | > 30 | 1.4 | COc1cccc(OC)c1C(=O)Nc1c[nH]nc1C(=O)NCCCN(C)C | 330 | > 50000 | > 50000
22 | 870 | > 10000 | > 71 | 6.2 | COc1cccc(OC)c1C(=O)Nc1c[nH]nc1C(=O)NCc1ncccc1C | 140 | > 50000 | > 50000
23 | 120 | 1300 | 330 | 30 | COc1cccc(OC)c1C(=O)Nc1c[nH]nc1C(=O)Nc1ccncc1 | 4 | > 50000 | 8200
24 | 940 | > 10000 | > 31 | 2.9 | COc1cccc(OC)c1C(=O)Nc1c[nH]nc1C(=O)Nc1ccccn1 | 320 | > 50000 | > 50000
25 | 8 | 1000 | 2 | 0.16 | CO[C@H]1CC[C@H](NC(=O)c2n[nH]cc2NC(=O)C2CCC(F)(F)CC2)CC1 | 500 | > 50000 | 16000
26 | 30 | – | – | 0.45 | CO[C@H]1CC[C@H](NC(=O)c2n[nH]cc2NC(=O)c2ccccc2Nc2cccc(C)c2C)CC1 | 66 | 16000 | 5800
27 | – | > 10000 | > 10000 | – | COc1cccc(OC)c1C(=O)Nc1c[nH]nc1C(=O)NCCCOC(C)C | 1 | > 50000 | 6600
28 | < 5 | 14 | – | 0.25 | CO[C@H]1CC[C@H](NC(=O)c2n[nH]cc2NC(=O)c2ccccc2F)CC1 | 20 | 1000 | 400
29 | > 10000 | > 10000 | – | – | COc1cccc(OC)c1C(=O)Nc1c[nH]nc1C(=O)O | > 50000 | > 50000 | > 50000
30 | < 13 | 100 | 5.6 | – | CO[C@H]1CC[C@H](NC(=O)c2n[nH]cc2NC(=O)c2ccccc2C(F)(F)F)CC1 | 18 | 3300 | 2300
31 | – | > 4800 | 4800 | – | COc1cccc(OC)c1C(=O)Nc1c[nH]nc1C(=O)NC1CCC(C)CC1 (mixture of isomers) | 1 | 45000 | 6700
